Data published in ChEMBL document CHEMBL2346534, “Design, synthesis and in vitro anti-proliferative activity of 4,6-quinazolinediamines as potent EGFR-TK inhibitors” (Eur J Med Chem, 2013).

Legend:
Format in all cases: functional
SNB-19 = experiment: Cytotoxicity against human SNB19 cells after 48 hrs by SRB assay; conditions: SNB-19, 48 h
Procedure, shortened: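 NCI 60-panel five-dose screen. Cells in RPMI 1640 with 5% FBS and 2 mM L-glutamine are plated at 5000–40,000 cells/well by doubling time and preincubated 24 h at 37 °C in 5% CO2. Drug in DMSO is tested at 0.01, 0.1, 1, 10 and 100 μM for 48 h. Cells are TCA-fixed, stained with SRB and read at 515 nm. GI50 is the concentration giving 50% reduction in net protein increase relative to time-zero and control plates.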

HL-60(TB) = experiment: Cytotoxicity against human HL-60(TB) cells after 48 hrs by SRB assay; conditions: HL-60, 48 h
Procedure, shortened: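 NCI 60-panel five-dose screen. Cells were grown in RPMI 1640 with 5% FBS and 2 mM L-glutamine and preincubated 24 h before dosing. Compound from DMSO stock was given at five 10-fold concentrations for 48 h at 37 °C, 5% CO2. Suspension cells were fixed with TCA (final 16%), SRB-stained, and read at 515 nm. GI50, TGI and LC50 came from time-zero, control and treated absorbances.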

T47D = experiment: Cytotoxicity against human T47D cells after 48 hrs by SRB assay
Procedure, shortened: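 NCI 60 five-dose screen. Cells in RPMI 1640 with 5% FBS and 2 mM L-glutamine, plated at 5000–40,000 cells/well by doubling time, pre-incubated 24 h at 37 °C, 5% CO2. Time-zero plates TCA-fixed at drug addition. Final concentrations 0.01, 0.1, 1, 10 and 100 µM (DMSO stock), 48 h exposure. TCA fixation, 0.4% SRB stain, absorbance 515 nm. GI50 from [(Ti−Tz)/(C−Tz)]×100 = 50.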

Malme-3M = experiment: Cytotoxicity against human MALME-3M cells after 48 hrs by SRB assay
Procedure, shortened: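 NCI 60-panel five-dose screen. Cells in RPMI 1640 with 5% FBS and 2 mM L-glutamine, plated at 5000–40,000 cells/well by doubling time, preincubated 24 h at 37 °C/5% CO2. Drug from DMSO stock added at 0.01, 0.1, 1, 10 and 100 µM, then 48 h. TCA fixation, SRB stain, absorbance at 515 nm, time-zero plates included. GI50 = 50% reduction in net protein increase versus control.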

[1] = read-out: LC50 (the source's name)

`NC(=O)Nc1ccc2ncnc(Nc3ccc(Cl)cc3)c2c1` gave a GI50 (SNB-19) of 9.02 µM, a TGI (SNB-19) greater than 100 µM and a CC50 (SNB-19; [1]) greater than 100 µM. It also gave a GI50 (HL-60(TB)) of 24.4 µM, a TGI (HL-60(TB)) of 69.8 µM and a CC50 (HL-60(TB); [1]) greater than 100 µM. The GI50 (T47D) was 6.47 µM, the TGI (T47D) was 72.3 µM and the CC50 (T47D; [1]) was greater than 100 µM. For the same compound, the GI50 (Malme-3M) was 22 µM, the TGI (Malme-3M) was 60.7 µM and the CC50 (Malme-3M; [1]) was greater than 100 µM.
